In experiment [1] the target is Somatostatin receptor type 4 (Homo sapiens, UniProt P31391). The experiment is described as follows: Binding affinity towards human Somatostatin receptor type 4 using 125I-[Leu8,DTrp22,Tyr25]SRIF-28 as radioligand.
The target of experiment [2] is Somatostatin receptor type 1 (Homo sapiens, UniProt P30872). The experiment can be described thus: Binding affinity towards human Somatostatin receptor type 1 using 125I-[Leu8,DTrp22,Tyr25]SRIF-28 as radioligand. The essentials:
(§1)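 Competitive radioligand displacement on cloned somatostatin receptors, with non-selective 125I-[Leu8,DTrp22,Tyr25]SRIF-28 as the tracer. IC50 (nM) is taken from the displacement curves. Separate determinations are listed individually, or their number is given in parentheses.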

Experiment [3] addresses Somatostatin receptor type 3 (Homo sapiens, UniProt P32745). The experiment is described as follows: Binding affinity towards human Somatostatin receptor type 3 using 125I-[Leu8,DTrp22,Tyr25]SRIF-28 as radioligand. The essentials: as §1
Experiment [4] addresses Somatostatin receptor type 2 (Homo sapiens, UniProt P30874). The experiment can be described thus: Binding affinity towards human Somatostatin receptor type 2 using 125I-[Leu8,DTrp22,Tyr25]SRIF-28 as radioligand. The procedure, abridged:
as §1

Experiment [5] deals with Somatostatin receptor type 5 (Homo sapiens, UniProt P35346). The experiment can be described thus: Binding affinity towards human Somatostatin receptor type 5 using 125I-[Leu8,DTrp22,Tyr25]SRIF-28 as radioligand. The procedure, abridged: as §1

Several values for one entry are separate records, joined by “and”; a condition that tells them apart may be missing. Equal entries are not always repeated. A value given as a limit tells only on which side of the number the result lay.

The term IC50 denotes the concentration that inhibits the measured activity by half.

Sequence of Somatostatin receptor type 3 (P32745 whole entry): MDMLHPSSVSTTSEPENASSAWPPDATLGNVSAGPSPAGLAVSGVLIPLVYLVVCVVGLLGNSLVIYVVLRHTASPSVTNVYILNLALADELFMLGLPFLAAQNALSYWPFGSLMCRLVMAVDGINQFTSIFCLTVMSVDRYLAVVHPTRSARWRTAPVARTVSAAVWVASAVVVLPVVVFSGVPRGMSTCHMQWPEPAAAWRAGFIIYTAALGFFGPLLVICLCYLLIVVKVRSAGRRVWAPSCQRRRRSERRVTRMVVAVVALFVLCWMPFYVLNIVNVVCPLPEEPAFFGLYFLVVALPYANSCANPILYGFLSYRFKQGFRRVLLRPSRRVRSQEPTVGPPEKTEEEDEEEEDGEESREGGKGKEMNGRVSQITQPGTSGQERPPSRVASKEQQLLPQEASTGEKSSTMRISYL
Sequence of Somatostatin receptor type 2 (P30874 whole entry): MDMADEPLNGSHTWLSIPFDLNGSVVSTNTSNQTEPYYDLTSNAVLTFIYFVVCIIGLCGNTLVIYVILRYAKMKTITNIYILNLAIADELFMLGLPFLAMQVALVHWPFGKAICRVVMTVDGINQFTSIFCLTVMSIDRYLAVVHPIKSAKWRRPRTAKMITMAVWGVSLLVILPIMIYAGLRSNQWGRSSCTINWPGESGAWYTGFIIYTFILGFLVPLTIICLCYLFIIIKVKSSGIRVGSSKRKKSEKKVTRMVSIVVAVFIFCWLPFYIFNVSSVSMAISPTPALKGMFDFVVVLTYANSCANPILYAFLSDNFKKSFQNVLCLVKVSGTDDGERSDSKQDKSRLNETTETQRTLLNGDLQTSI
Sequence of Somatostatin receptor type 5 (P35346 whole entry): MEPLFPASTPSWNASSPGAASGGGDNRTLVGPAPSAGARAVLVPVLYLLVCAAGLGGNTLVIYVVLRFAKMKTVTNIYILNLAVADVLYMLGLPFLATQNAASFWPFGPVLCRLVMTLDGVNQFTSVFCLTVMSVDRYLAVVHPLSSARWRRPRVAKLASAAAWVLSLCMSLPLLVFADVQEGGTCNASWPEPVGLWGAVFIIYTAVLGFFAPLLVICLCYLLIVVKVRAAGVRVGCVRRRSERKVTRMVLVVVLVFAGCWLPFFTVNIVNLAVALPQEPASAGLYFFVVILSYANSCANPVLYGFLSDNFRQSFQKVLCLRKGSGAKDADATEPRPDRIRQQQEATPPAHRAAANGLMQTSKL
Sequence of Somatostatin receptor type 4 (P31391 whole entry): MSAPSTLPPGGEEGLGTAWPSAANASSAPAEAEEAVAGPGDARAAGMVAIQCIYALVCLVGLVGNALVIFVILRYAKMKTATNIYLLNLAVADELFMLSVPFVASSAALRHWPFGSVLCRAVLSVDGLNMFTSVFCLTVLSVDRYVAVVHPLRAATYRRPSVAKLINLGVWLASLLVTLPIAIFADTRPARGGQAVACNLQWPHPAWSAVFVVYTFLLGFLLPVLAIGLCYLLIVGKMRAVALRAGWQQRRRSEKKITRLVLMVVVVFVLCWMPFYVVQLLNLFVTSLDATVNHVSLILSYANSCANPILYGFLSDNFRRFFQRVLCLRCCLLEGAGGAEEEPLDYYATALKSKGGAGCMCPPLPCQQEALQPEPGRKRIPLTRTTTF
Sequence of Somatostatin receptor type 1 (P30872 whole entry): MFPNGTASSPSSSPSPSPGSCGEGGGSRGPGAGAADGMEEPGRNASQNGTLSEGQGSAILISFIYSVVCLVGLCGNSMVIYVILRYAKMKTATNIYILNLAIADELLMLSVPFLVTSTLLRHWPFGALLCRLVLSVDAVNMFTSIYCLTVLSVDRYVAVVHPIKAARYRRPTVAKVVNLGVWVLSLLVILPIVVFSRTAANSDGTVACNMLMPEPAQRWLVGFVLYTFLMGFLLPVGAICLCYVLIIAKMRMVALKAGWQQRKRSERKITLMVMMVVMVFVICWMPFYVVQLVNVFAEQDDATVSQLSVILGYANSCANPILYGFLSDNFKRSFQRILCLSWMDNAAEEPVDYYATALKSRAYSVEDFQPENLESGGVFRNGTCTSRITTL

Consider `C[C@H](c1ccc2ccccc2c1)[C@@H]1NC(=O)[C@H](Cc2ccc(O)cc2)NC(=O)[C@H](Cc2ccccc2)NC(=O)[C@H](N)CSSC[C@@H](C(=O)O)NC(=O)[C@H](Cc2ccccc2)NC(=O)[C@H]([C@@H](C)O)NC(=O)[C@H](CCCCN)NC1=O`, for which the IC50 in experiment [1] came to 2.3 nM; in experiment [2], 410 nM; in experiment [3], 18 nM; in experiment [4], 30 nM; in experiment [5], 18 nM.
Consider `C[C@@H](O)[C@@H]1NC(=O)[C@H](CCCCN)NC(=O)[C@H](Cc2c[nH]c3ccccc23)NC(=O)N(C)[C@H](C(=O)c2ccccc2)NC(=O)[C@H](Cc2ccccc2)NC(=O)[C@@H](N)CSSC[C@@H](C(=O)O)NC(=O)[C@H](Cc2ccccc2)NC1=O` (stereo in doubt), for which the IC50 in experiment [1] was 133 nM; in experiment [2], above 10000 nM; in experiment [3] it was 725 nM; in experiment [4], above 1000 nM; in experiment [5], above 1000 nM.
As to `C[C@@H](O)[C@@H]1NC(=O)[C@H](CCCCN)NC(=O)[C@H](Cc2c[nH]c3ccccc23)NC(=O)N(C)[C@@H](C(=O)c2ccccc2)NC(=O)[C@@H](Cc2ccccc2)NC(=O)[C@@H](N)CSSC[C@@H](C(=O)O)NC(=O)[C@H](Cc2ccccc2)NC1=O` (stereo in doubt), the IC50 is 5.4 nM in experiment [1]; above 10000 nM in experiment [2]; 403 nM in experiment [3]; above 1000 nM in experiment [4]; above 1000 nM in experiment [5].
For `C[C@@H](O)[C@@H]1NC(=O)[C@H](CCCCN)NC(=O)[C@H]([C@@H](C)c2ccc3ccccc3c2)NC(=O)[C@H](Cc2ccc(O)cc2)NC(=O)[C@H](Cc2ccccc2)NC(=O)[C@@H](N)CSSC[C@@H](C(=O)O)NC(=O)[C@H](Cc2ccccc2)NC1=O`, the concentration for half-maximal inhibition (IC50) in experiment [1] came to 2.8 nM; in experiment [3], 825 nM; in experiment [4] it was 194 nM; in experiment [5], 360 nM.
On to `C[C@@H]1NC(=O)[C@H](Cc2ccccc2)NC(=O)[C@@H](N)CSSC[C@@H](C(=O)O)NC(=O)[C@H](C)NC(=O)[C@H]([C@@H](C)O)NC(=O)[C@H](CCCCN)NC(=O)[C@@H](Cc2c[nH]c3ccccc23)NC1=O`, for which the IC50 is above 10000 nM in experiment [2]; above 10000 nM in experiment [3]; > 1000 nM and 962 nM in experiment [4]; above 1000 nM in experiment [5].
Turning to `C[C@@H]1NC(=O)[C@H](Cc2ccccc2)NC(=O)[C@@H](N)CSSC[C@@H](C(=O)O)NC(=O)[C@H](C)NC(=O)[C@H]([C@@H](C)O)NC(=O)[C@H](CCCCN)NC(=O)[C@H](Cc2c[nH]c3ccccc23)NC1=O`, the IC50 is above 10000 nM in experiment [2], above 10000 nM in experiment [3], above 10000 nM in experiment [4] and above 1000 nM in experiment [5].
`C[C@@H](O)[C@@H]1NC(=O)[C@H](CCCCN)NC(=O)[C@H]([C@@H](C)c2ccc3ccccc3c2)NC(=O)[C@H](Cc2ccc(O)cc2)NC(=O)[C@H](Cc2ccccc2)NC(=O)[C@H](N)CSSC[C@@H](C(=O)O)NC(=O)[C@H](Cc2ccccc2)NC1=O`: the IC50 was 3.5 nM in experiment [1]; above 10000 nM in experiment [2]; 664 nM in experiment [3]; 339 nM in experiment [4]; 668 nM in experiment [5].
`C[C@@H](O)[C@@H]1NC(=O)[C@H](CCCCN)NC(=O)[C@@H](Cc2c[nH]c3ccccc23)NC(=O)N(C)[C@@H](C(=O)c2ccccc2)NC(=O)[C@H](Cc2ccccc2)NC(=O)[C@@H](N)CSSC[C@@H](C(=O)O)NC(=O)[C@H](Cc2ccccc2)NC1=O` (stereo in doubt): the IC50 was 5.2 nM in experiment [1]; above 1000 nM in experiment [2]; 447 nM in experiment [3]; 460 nM in experiment [4]; 768 nM in experiment [5].
On to `C[C@@H](O)[C@@H]1NC(=O)[C@H](CCCCN)NC(=O)[C@@H](Cc2c[nH]c3ccccc23)NC(=O)N(C)[C@H](C(=O)c2ccccc2)NC(=O)[C@H](Cc2ccccc2)NC(=O)[C@@H](N)CSSC[C@@H](C(=O)O)NC(=O)[C@H](Cc2ccccc2)NC1=O` (stereo in doubt), for which the IC50 in experiment [1] is 153 nM; in experiment [2] it was above 10000 nM; in experiment [3] it was above 1000 nM; in experiment [4], above 1000 nM; in experiment [5] it was above 1000 nM.

The values are drawn from ChEMBL document CHEMBL1145935, “Novel sst(4)-selective somatostatin (SRIF) agonists. 4. Three-dimensional consensus structure by NMR” (J Med Chem, 2003).
